Data on five molecules can be found in ChEMBL document CHEMBL1909617, “Bioactive dammarane-type saponins from Operculina turpethum” (J Nat Prod, 2011).

Data set [1] is described as follows: Cytoprotective activity in human embryo L02 cells assessed as inhibition of D-galactosamine-induced cytotoxicity at 3.13 ug/ml treated for 1 hr prior to D-galactosamine challenge measured after 48 hrs by MTT assay relative to control. The class given is functional. Put shortly:
(§1)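 L-02 human embryo liver cells in RPMI-1640 with 10% heat-inactivated FBS, penicillin, streptomycin, L-glutamine; seeded 2 × 10^4 cells/mL, grown 24 h at 37 °C, 5% CO2. Fresh medium with compound (diluted from 1 mg/mL DMSO stock) for 1 h, then 5 mM D-GalN for 48 h. MTT read at 570 nm; inhibition (%) = (OD compound − OD GalN control)/(OD blank − OD control) × 100; n = 3, mean ± SD.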
A general note: Tetrazolium assays rely on reduction of a dye to a coloured formazan, in cell work by metabolically active cells.

Data set [2] can be described thus: Cytotoxicity against human embryo L02 cells assessed as cell viability after 48 hrs by MTT assay. Format: cell-based. The note with it: read-out: MTD. The gist of the method: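 Human embryo liver L-02 cells in RPMI-1640 with 10% heat-inactivated FBS, penicillin, streptomycin and L-glutamine, seeded at 2 × 10^4 cell/mL and grown 24 h at 37 C, 5% CO2. Medium replaced by serial dilutions of compound (from 1 mg/mL DMSO stock), 48 h exposure. MTT added for 4 h, formazan dissolved in DMSO, OD 570 nm. Viability = OD(compound)/OD(control) × 100; maximum nontoxic concentration derived.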

The nature of data set [3]: Cytoprotective activity in human embryo L02 cells assessed as inhibition of D-galactosamine-induced cytotoxicity at 6.25 ug/ml treated for 1 hr prior to D-galactosamine challenge measured after 48 hrs by MTT assay relative to control. The class given is functional. Put shortly: as §1
Data set [4] is described as follows: Cytoprotective activity in human embryo L02 cells assessed as inhibition of D-galactosamine-induced cytotoxicity at 12.5 ug/ml treated for 1 hr prior to D-galactosamine challenge measured after 48 hrs by MTT assay relative to control. The class given is functional. The gist of the method:
as §1

Data set [5] in a line: Cytoprotective activity in human embryo L02 cells assessed as inhibition of D-galactosamine-induced cytotoxicity at 1.56 ug/ml treated for 1 hr prior to D-galactosamine challenge measured after 48 hrs by MTT assay relative to control. Format: functional. Put shortly:
as §1

In the case of `CC(C)[C@]1(CO[C@@H]2O[C@H](CO)[C@@H](O)[C@H](O)[C@H]2O)CC[C@@](C)([C@H]2[C@H](O)C[C@]3(C)[C@@H]2CC[C@@H]2[C@@]4(C)CC[C@H](O[C@@H]5O[C@H](CO)[C@@H](O)[C@H](O)[C@H]5O[C@@H]5O[C@H](CO)[C@@H](O)[C@H](O)[C@H]5O)C(C)(C)[C@@H]4CC[C@]23C)O1` [OPERCULINOSIDE B], the inhibition at 3.13 µg/mL in data set [1] was determined as 3.5%. Besides, the MNTC at 48 h in data set [2] was 100 µg/mL. For the same molecule, in data set [3], the inhibition at 6.25 µg/mL came out at 10.4%. For the same molecule, the inhibition at 12.5 µg/mL in data set [4] is -6.9%.
The like results for `CC(C)(O)[C@@H]1CC[C@@](C)([C@H]2[C@H](O)C[C@]3(C)[C@@H]2CC[C@@H]2[C@@]4(C)CC[C@H](O[C@@H]5O[C@H](CO)[C@@H](O)[C@H](O)[C@H]5O[C@@H]5O[C@H](CO)[C@@H](O)[C@H](O)[C@H]5O)C(C)(C)[C@@H]4CC[C@]23C)O1` [OPERCULINOSIDE C] were, in that order, 16.7%, 50 µg/mL, 69.5% and 44.1%.
With `CC(C)[C@]1(CO)CC[C@@](C)([C@H]2[C@H](O)C[C@]3(C)[C@@H]2CC[C@@H]2[C@@]4(C)CC[C@H](O[C@@H]5O[C@H](CO)[C@@H](O)[C@H](O)[C@H]5O[C@@H]5O[C@H](CO)[C@@H](O)[C@H](O)[C@H]5O)C(C)(C)[C@@H]4CC[C@]23C)O1` [OPERCULINOSIDE A], the inhibition at 3.13 µg/mL in data set [1] was -22.8%. For the same molecule, the MNTC at 48 h in data set [2] was 12.5 µg/mL. Further, the inhibition at 6.25 µg/mL in data set [3] was -14.7%. In data set [4], the inhibition at 12.5 µg/mL amounted to 46.7%.
On to `CC(C)(O[C@@H]1O[C@H](CO)[C@@H](O)[C@H](O)[C@H]1O)[C@@H]1CC[C@@](C)([C@H]2[C@H](O)C[C@]3(C)[C@@H]2CC[C@@H]2[C@@]4(C)CC[C@H](O[C@@H]5O[C@H](CO)[C@@H](O)[C@H](O)[C@H]5O[C@@H]5O[C@H](CO)[C@@H](O)[C@H](O)[C@H]5O)C(C)(C)[C@@H]4CC[C@]23C)O1` [OPERCULINOSIDE D], for which, in data set [1], the inhibition at 3.13 µg/mL is 5.5%. Further, the MNTC at 48 h in data set [2] amounted to 100 µg/mL. The inhibition at 6.25 µg/mL in data set [3] worked out at 6.3%. For the same molecule, the inhibition at 12.5 µg/mL in data set [4] was determined as 22.2%.
Regarding `COc1cc(C2Oc3cc([C@H]4Oc5cc(O)cc(O)c5C(=O)[C@@H]4O)ccc3OC2CO)ccc1O` (stereo not given in full) [SILIBININ], the inhibition at 1.56 µg/mL in data set [5] was determined as 10.1%. The inhibition at 3.13 µg/mL in data set [1] is 33.4%. Further, the MNTC at 48 h in data set [2] amounted to 6.25 µg/mL. For the same molecule, the inhibition at 6.25 µg/mL in data set [3] was found to be 28.2%.

The inhibition is the drop in the measured response relative to a control, in per cent.
